Assay outcomes from PubChem BioAssay.
Most compounds without a hit are left out; they make up all but 2.3% or so of the library.
TRPC4 agonist: activators of mouse TRPC4 channel, primary screen, Fluo4 calcium, HEK293 TRPC4beta/mu-opioid cells; Short transient receptor potential channel 4 (Mus musculus), Q9QUQ5; B-score at 10 µM; Fluo4 calcium fluorescence; hits give high values; 0.49% of 310,000 active;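 active means B-score above 5 SD of library B-scores, and initial fluorescence ratio not above library mean plus 5 SD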;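 further: positive B-score marks a calcium rise read as TRPC4 activation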
Target sequence (Q9QUQ5 whole entry, looked up): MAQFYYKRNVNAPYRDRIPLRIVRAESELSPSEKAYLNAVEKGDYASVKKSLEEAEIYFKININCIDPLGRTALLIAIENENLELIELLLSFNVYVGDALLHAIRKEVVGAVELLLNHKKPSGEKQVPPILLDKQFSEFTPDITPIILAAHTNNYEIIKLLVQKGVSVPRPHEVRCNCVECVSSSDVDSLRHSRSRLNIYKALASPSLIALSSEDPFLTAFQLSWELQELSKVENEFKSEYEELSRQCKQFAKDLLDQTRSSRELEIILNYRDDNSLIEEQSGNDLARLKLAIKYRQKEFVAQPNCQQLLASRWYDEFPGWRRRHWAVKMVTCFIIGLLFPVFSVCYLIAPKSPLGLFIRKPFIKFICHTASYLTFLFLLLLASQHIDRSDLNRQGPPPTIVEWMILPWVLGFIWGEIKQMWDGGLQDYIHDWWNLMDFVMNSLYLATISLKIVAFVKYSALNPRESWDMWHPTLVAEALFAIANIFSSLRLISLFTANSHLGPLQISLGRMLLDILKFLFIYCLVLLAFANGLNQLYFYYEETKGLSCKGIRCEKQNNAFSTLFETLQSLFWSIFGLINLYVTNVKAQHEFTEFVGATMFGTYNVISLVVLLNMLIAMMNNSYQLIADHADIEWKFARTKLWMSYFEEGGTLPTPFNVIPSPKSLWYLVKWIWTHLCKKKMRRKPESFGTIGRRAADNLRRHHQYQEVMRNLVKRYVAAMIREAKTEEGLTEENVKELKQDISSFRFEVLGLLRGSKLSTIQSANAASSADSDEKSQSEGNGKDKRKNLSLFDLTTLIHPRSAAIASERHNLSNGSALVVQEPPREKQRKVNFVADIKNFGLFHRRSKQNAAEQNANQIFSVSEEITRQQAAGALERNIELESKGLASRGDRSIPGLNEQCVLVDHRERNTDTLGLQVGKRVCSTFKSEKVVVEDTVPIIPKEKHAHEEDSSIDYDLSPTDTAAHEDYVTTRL
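System – HEK293 cells stably co-expressing mouse TRPC4beta and mu-opioid receptor · Signal – Fluo4 calcium-sensitive dye fluorescence, kinetic, 1 Hz baseline · Benchmarks – buffer (low) and maximal DAMGO (high) · Read-out – B score of integrated fluorescence ratio per well · Incubation – dye loading 45 min room temperature, 110 s kinetic read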
TRPC6 activator: mouse TRPC6 channel activators, primary screen, cell-based, HEK293, membrane potential dye; Short transient receptor potential channel 6 (Mus musculus), Q61143; HEK293-TRPC6 membrane potential dye fluorescence; hits give high values; 0.13% of 310,000 active; B-score at 10 µM;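 active means B-score of the integrated fluorescence ratio above library mean plus 3 SD, and starting fluorescence ratio within library mean plus 5 SD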;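 further: higher score means more depolarization so channel activation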
TRPC4 inh: inhibitors of mouse TRPC4 channel, primary screen, Fluo4 calcium, HEK293 TRPC4beta/mu-opioid cells. Short transient receptor potential channel 4 (Mus musculus), Q9QUQ5. DAMGO-evoked Fluo4 calcium flux; hits give low values. B-score at 10 µM. 0.39% of 300,000 active. AID 2247, 2010;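 active means B-score over 3 SD under the library average, no early fluorescence shift, positive overall ratio signal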
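Assay system: TRPC4beta/mu-opioid receptor HEK293 cell line; compound dosing: single concentration per test compound; detection: Fluo4 Ca2+ flux fluorescence; evaluation: per-well B score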
TRPC4 potent: positive allosteric modulators of TRPC4, primary screen, cell-based, mouse TRPC4beta, HEK293 mu-opioid, Fluo-4 calcium; Short transient receptor potential channel 4 (Mus musculus), Q9QUQ5; DAMGO EC20, Fluo-4 Ca2+ flux; hits give high values; B-score at 10 µM; 0.42% of 310,000 active; AID 2227, 2009;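 active means B-score of calcium response area above 5 SD of library B-scores, with initial fluorescence ratio within 5 SD of library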;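 further: B-score of integrated fluorescence ratio over time as area under calcium response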
TRPC6 inhibitor: mouse TRPC6 channel inhibitors, primary screen, cell-based, HEK293, membrane potential dye | 1.1% of 310,000 active | Short transient receptor potential channel 6 (Mus musculus), Q61143 | B-score at 10 µM | AID 2553, 2010 | ACh-evoked depolarization; hits give low values;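 active means B-score under library mean minus 3 SD, initial fluorescence not abnormally high, positive integrated signal ratio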;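 further: B-score derived from integrated fluorescence ratio over the kinetic read; more negative B-score means stronger inhibition of depolarization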
HEK293 MPD ctr: parental HEK293 membrane potential modulation, confirmation, counter-screen for TRPC6 modulator project, cell-based; shares compounds with TRPC6 inhibitor; membrane potential dye fluorescence; membrane potential signal change, % at 10 µM; 51% of 2,400 active;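 active means membrane potential signal moves up or down beyond 5 SD from buffer-only wells, on both duplicate plates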
HEK293 MPD ctr 2: second check of TRPC6 modulator effects in parental HEK293 cells; shares compounds with TRPC6 inhibitor; membrane potential dye fluorescence; after compound, maximal acetylcholine stimulation; 14% of 2,400 active; AID 488926; inhibition, % at 10 µM;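 active means membrane potential signal drops by more than 5 SD from the mean control signal, in both duplicate plates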;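 further: plate controls were acetylcholine ECmax control wells for no effect and buffer only wells for full effect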
TRPC4/MOR mod: TRPC4 modulation by TRPC6 hit compounds, confirmation, selectivity assay for TRPC6 modulator project, cell-based, HEK293 TRPC4/mu-opioid, membrane potential dye, mouse; shares compounds with TRPC6 inhibitor; AID 488927, 2010; membrane potential fluorescence; 69% of 2,400 active; percent change from control (negative = decrease, positive = increase), % at 10 µM;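 active means membrane potential signal moved up or down beyond 5 SD of buffer control wells, in both duplicate plates, actives on both sides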;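 further: plate controls were assay buffer wells for no effect and DAMGO maximal-effect wells for full effect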
TRPC4/MOR inh 2: mouse TRPC4 off-target activity of TRPC6 modulators, second screen. AID 488928. shares compounds with TRPC6 inhibitor. inhibition, % at 10 µM. 55% of 2,400 active. HEK293 TRPC4/mu-opioid, membrane potential dye fluorescence; stimulated with maximal-effect DAMGO;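 active means drop in membrane potential signal beyond 5 SD of the control wells in both duplicate plates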;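 further: TRPC4 counter screen for TRPC6 hits run under conditions tuned for TRPC6 not TRPC4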
TRPC6 block conf: mouse TRPC6 channel inhibitors, confirmation, HEK293 cells, membrane potential dye, duplicate. 43% of 3,300 active. shares compounds with TRPC6 inhibitor. AID 488960, 2010. ACh-evoked depolarization. inhibition, % at 10 µM;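 active means fluorescence ratio falls more than 5 SD below the full-stimulation control mean, in both duplicate runs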;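 further: integrated fluorescence ratio of peak minus minimum over baseline after agonist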
TRPC6 act conf: mouse TRPC6 channel activators, confirmation, HEK293 cells, membrane potential dye, duplicate; 11% of 2,800 active; HEK293-TRPC6 membrane potential dye fluorescence, FDSS; activation, % at 10 µM; shares compounds with TRPC6 inhibitor;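 active means ratio signal rise beyond 5 SD above unstimulated control wells' mean, seen in both duplicate runs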;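 further: plate controls were buffer EC0 wells for no effect and acetylcholine ECmax response for full effect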
* = called active by the depositor; i = inactive; / = no result given; + = active, no number.

SMILES	TRPC4 agonist	TRPC6 activator	TRPC4 inh	TRPC4 potent	TRPC6 inhibitor	HEK293 MPD ctr	HEK293 MPD ctr 2	TRPC4/MOR mod	TRPC4/MOR inh 2	TRPC6 block conf	TRPC6 act conf
CCCC(C)C(=O)Nc1nc(C)c(-c2csc(Nc3ccc(Cl)cc3)n2)s1 (centres undefined)	i	i	i	i	-6.01*	i	i	i	i	i	i
N#Cc1ccc2[nH]c(CO)c(-c3ccccc3)c2c1	i	i	i	i	-5.36*	-83.5%*	i	-27.0%*	45.0%*	i	i
COC(=O)CSc1nnc(SCc2ccc(OC)cc2)s1	i	i	i	i	-5.48*	i	i	i	i	i	i
Cc1c(C(O)CN2CCN(Cc3ccc4c(c3)OCO4)CC2)c2ccccc2n1C (centres undefined)	i	i	i	i	-5.12*	i	i	11.0%*	88.5%*	55.0%*	i
O=C1/C(=C/c2ccccc2)Nc2ccccc21	83*	70.2*	i	i	i	+	+	309.0%*	i	/	587.0%*
CC[n+]1c(/C=C/Nc2ccccc2)oc2ccc(OC)cc21	i	i	-7*	i	-5.54*	-74.5%*	i	-24.0%*	i	46.5%*	i
O=C(CCCCCN1C(=O)[C@@H]2Cc3ccccc3CN2C1=O)Nc1ccccc1Cl	i	i	i	i	i	/	/	/	/	/	/
CCCCOC(=O)c1ccc(NC(=O)c2ccoc2C)cc1	i	i	i	i	i	/	/	/	/	/	/
Cc1ccc(-c2c[n+](Cc3cccc(Cl)c3)c3n2CCC3)cc1	i	i	-6*	i	-5.13*	-147.0%*	i	-23.5%*	83.5%*	i	i
C=C(C)Cn1c(=O)c2c(nc3n2CCCN3CCc2ccccc2)n(C)c1=O	i	i	i	i	i	/	/	/	/	/	/
COc1ccc(NC(=O)Nc2c(C)n(C)n(-c3ccccc3)c2=O)c(OC)c1	i	i	i	i	-5.02*	i	i	i	i	i	i
CC(C)(CNC(=O)c1ccccc1NS(C)(=O)=O)N1CCCCC1	i	i	i	i	i	/	/	/	/	/	/
CCOC(=O)C1CCN(C2=C(NS(=O)(=O)c3ccc(Cl)cc3)C(=O)c3ccccc3C2=O)CC1	i	i	i	i	-6.1*	-77.5%*	i	-19.5%*	69.0%*	58.0%*	i
CCN1C(=O)[C@H]2[C@@H](c3ccc(-c4cccc(Cl)c4)c(OC)c3)N[C@@](CC(C)C)(C(=O)OC)[C@H]2C1=O	i	i	i	i	i	/	/	/	/	/	/
O=C(O)C1Cc2c([nH]c3ccccc23)C(c2ccc3c(c2)OCO3)N1 (centres undefined)	i	i	i	i	i	/	/	/	/	/	/
